Laboratory results from ChEMBL document CHEMBL1123282, “Antiinflammatory activity of substituted 6-hydroxypyrimido[2,1-f]purine-2,4,8(1H,3H,9H)-triones. Atypical nonsteroidal antiinflammatory agents” (J Med Chem, 1986).
Where “and” joins values, the source holds several entries; their conditions need not be identical. Identical values can stand only once.

Experiments:
[1] = biological target: T1, Polyunsaturated fatty acid 5-lipoxygenase (Rattus norvegicus) (UniProt P12527); assay: In vitro inhibitory activity against Lipoxygenase in rat neutrophils at a dose of 50 uM
T1 sequence (whole entry): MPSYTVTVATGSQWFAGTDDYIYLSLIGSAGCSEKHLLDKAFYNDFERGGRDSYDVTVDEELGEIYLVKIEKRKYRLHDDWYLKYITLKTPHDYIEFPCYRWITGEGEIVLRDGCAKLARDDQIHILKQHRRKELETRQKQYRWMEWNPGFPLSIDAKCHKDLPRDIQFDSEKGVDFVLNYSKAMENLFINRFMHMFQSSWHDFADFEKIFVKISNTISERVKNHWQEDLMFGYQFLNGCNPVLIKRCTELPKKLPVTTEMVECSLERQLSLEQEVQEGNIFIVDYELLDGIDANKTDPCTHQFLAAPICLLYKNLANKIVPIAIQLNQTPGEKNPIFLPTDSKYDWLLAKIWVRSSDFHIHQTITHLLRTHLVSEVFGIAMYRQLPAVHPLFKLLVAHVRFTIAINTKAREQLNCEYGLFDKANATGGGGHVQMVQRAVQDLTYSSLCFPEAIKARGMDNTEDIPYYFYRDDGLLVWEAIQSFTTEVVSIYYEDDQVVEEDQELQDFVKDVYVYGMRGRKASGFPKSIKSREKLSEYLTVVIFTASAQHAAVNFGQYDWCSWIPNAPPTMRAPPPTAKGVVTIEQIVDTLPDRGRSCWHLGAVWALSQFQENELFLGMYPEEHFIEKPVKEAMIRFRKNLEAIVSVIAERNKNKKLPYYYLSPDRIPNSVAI
Summary of the method: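 Neutrophils come from the 4 h pleural exudate of male Wistar-Lewis rats given iv BSA plus intrapleural rabbit anti-BSA IgG. Cells are washed, red cells lysed with NH4Cl, and resuspended at about 5×10^6 cells/0.1 mL in Tris pH 7.4 with NaCl and 1 mM CaCl2. Cells are preincubated with compound 4 min at room temperature.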

[2] = biological target: Cyclooxygenase (Rattus norvegicus) (UniProt P35355+Q63921); assay: In vitro inhibitory activity against Prostaglandin G/H synthase in rat neutrophils at a dose of 50 uM
Rattus norvegicus [3] = species: Rattus norvegicus; assay: Antiinflammatory activity by immune response to collagen II antigen in rats antibody titer was determined by passive hemagglutinination; assay type: functional
Summary of the method: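 In rats with bovine type II collagen/incomplete Freund's adjuvant arthritis, the antibody response to collagen II was titred by passive hemagglutination. The delayed-type hypersensitivity component, ear thickness 24 h after intrapinna antigen, was read at day 21.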

Rattus norvegicus [4] = assay: Antiinflammatory activity against collagen II arthritis in rats, activity % inhibition in noninjected paw edema; assay type: functional; parameters: concentration or dose not given beside the values
Summary of the method: (§1)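 Rats immunised with bovine articular-cartilage type II collagen (dissolved in 0.01 M AcOH for 24 h at 4 °C, dialysed against saline) mixed in equal volume with incomplete Freund's adjuvant. Paws were examined weekly for 7 weeks. An animal counted as arthritic at Δ paw volume ≥8.0 (injected paw) or ≥4.0 (noninjected paw). Bone lesions were scored on lateral-projection foot radiographs. 16 rats/group.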

Rattus norvegicus [5] = assay: Tested in vivo for antiinflammatory activity against chronic adjuvant arthritic rat by prophylactic inhibition 2 degree paw after peroral administration of 9 mg/kg of dose; assay type: functional; conditions: route oral
Summary of the method: (§2)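 Prophylactic regimen, rats. Adjuvant is heat-killed Mycobacterium tuberculosis ground to a fine powder in paraffin oil (6 mg/mL); 0.1 mL is injected into the left hind paw. Oral drug is given 1 h before adjuvant challenge, then for 21 consecutive days; controls receive methyl cellulose. Left (1°) and right (2°) hind paw volumes are measured by plethysmograph.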

Rattus norvegicus [6] = assay: Compound was tested in vivo for antiinflammatory activity against chronic adjuvant arthritic rat by therapeutic inhibition 1 degree paw after peroral administration of 3.3 mg/kg of dose; assay type: functional; conditions: route oral
Rattus norvegicus [7] = assay: Compound was tested in vivo for antiinflammatory activity against chronic adjuvant arthritic rat by therapeutic inhibition 1 degree paw after peroral administration of 10 mg/kg of dose; assay type: functional; conditions: route oral
Rattus norvegicus [8] = assay: Compound was tested in vivo for antiinflammatory activity against chronic adjuvant arthritic rat by therapeutic inhibition 2 degree paw after peroral administration of 10 mg/kg of dose; assay type: functional; conditions: route oral
Rattus norvegicus [9] = assay: Tested in vivo for antiinflammatory activity against chronic adjuvant arthritic rat by prophylactic inhibition 1 degree paw after peroral administration of 9 mg/kg of dose; assay type: functional; conditions: route oral; summary of the method: as §2
Rattus norvegicus [10] = assay: In vivo antiinflammatory activity against rats by RPAR(reverse passive Arthus reaction) synovitis method; assay type: functional; parameters: concentration or dose not given beside the values
Summary of the method: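 Lewis rats, oral drug or placebo 1 h before iv BSA (2.28 mg in saline), then intraarticular rabbit anti-BSA (0.54 mg) into one knee and saline into the other, under light anesthesia. Second oral dose at 3 h; the total of both doses is the calculated dose. About 17 h after induction, subpatellar tissue with synovium is excised and weighed. Response is antibody-minus-saline knee weight, tested by analysis of variance.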

Rattus norvegicus [11] = assay: Compound was tested in vivo against chronic adjuvant arthritic rat by prophylactic inhibition 2 degree paw. Relative potency with respect to (8-Benzyl-5-hydroxy-1,3-dimethyl-6-propyl-1H,8H-1,3,4b,8,9-pentaaza-fluorene-2,4,7-trione); assay type: functional
Rattus norvegicus [12] = species: Rattus norvegicus; assay: Antiinflammatory activity on the development of collagen II arthritis in rats, measured based on animals positive for arthritis by the presence of bone lesions; assay type: functional; summary of the method: as §1
Rattus norvegicus [13] = assay: Antiinflammatory activity on the development of collagen II arthritis in rats, measured based on animals positive for arthritis by the presence of paw edema; assay type: functional; summary of the method: as §1
Rattus norvegicus [14] = assay: Compound was tested in vivo for antiinflammatory activity against chronic adjuvant arthritic rat by prophylactic inhibition 2 degree paw after peroral administration of 18 mg/kg of dose; conditions: po
Rattus norvegicus [15] = assay: Compound was tested in vivo for antiinflammatory activity against chronic adjuvant arthritic rat by prophylactic inhibition 2 degree paw after peroral administration of 36 mg/kg of dose; conditions: po
Rattus norvegicus [16] = assay: Compound was tested for intestinal Ulcerogenic effect in rats at a dose of 10 mg/kg; assay type: functional
Summary of the method: (§3)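 Normal fed rats were gavaged once daily for three consecutive days at 10–300 mg/kg and killed 24 h after the last dose. Intestines were examined for ulcers, recording incidence per group of 8 and a lesion score (±SE).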

Rattus norvegicus [17] = assay: Compound was tested for intestinal Ulcerogenic effect in rats, activity expressed as ulcer incidence at a dose of 100 mg/kg; assay type: functional; summary of the method: as §3
Rattus norvegicus [18] = assay: Compound was tested for intestinal Ulcerogenic effect in rats, activity expressed as ulcer incidence at a dose of 10 mg/kg; assay type: functional; summary of the method: as §3
Rattus norvegicus [19] = assay: Compound was tested for intestinal Ulcerogenic effect in rats, activity expressed as ulcer incidence at a dose of 30 mg/kg; assay type: functional; summary of the method: as §3
Rattus norvegicus [20] = assay: Compound was tested for intestinal Ulcerogenic effect in rats, activity expressed as lesion score at a dose of 100 mg/kg; assay type: functional; summary of the method: as §3
Rattus norvegicus [21] = assay: Compound was tested for intestinal Ulcerogenic effect in rats, activity expressed as lesion score at a dose of 10 mg/kg; assay type: functional; summary of the method: as §3
Rattus norvegicus [22] = assay: Compound was tested for gastric Ulcerogenic effect in rats, activity expressed as lesion length at a dose of 30 mg/kg
Rattus norvegicus [23] = assay: Compound was tested for gastric Ulcerogenic effect in rats, activity expressed as lesion length at a dose of 100 mg/kg
Rattus norvegicus [24] = assay: Compound was tested for gastric Ulcerogenic effect in rats, activity expressed as lesion length at a dose of 300 mg/kg

inhibition [1]	inhibition [2]	Compound	Antibody titer (Rattus norvegicus [3])	Inhibition (Rattus norvegicus [4])	inhibition in vivo at 9 mg/kg (Rattus norvegicus [5])	inhibition in vivo at 3.3 mg/kg (Rattus norvegicus [6])	inhibition in vivo at 10 mg/kg (Rattus norvegicus [7])	inhibition in vivo at 10 mg/kg (Rattus norvegicus [8])	inhibition in vivo at 9 mg/kg (Rattus norvegicus [9])	Inhibition (Rattus norvegicus [10])	Relative potency (Rattus norvegicus [11])	Positive (Rattus norvegicus [12])	Positive (Rattus norvegicus [13])	inhibition in vivo at 18 mg/kg (Rattus norvegicus [14])	inhibition in vivo at 36 mg/kg (Rattus norvegicus [15])	Ulcer incidence (Rattus norvegicus [16])	Ulcer incidence (Rattus norvegicus [17])	Ulcer incidence (Rattus norvegicus [18])	Ulcer incidence (Rattus norvegicus [19])	Lesion length (Rattus norvegicus [20])	also measured
21% and 22%	93%	CC(C)=CCc1c(O)n(Cc2ccc(F)cc2)c2nc3c(c(=O)n(C)c(=O)n3C)n2c1=O	8.4	80.6%	35%	21%	38%	67%	22%	29%	4.8	14.3%	21.4%	69%	69%						
0% and 8%	36%	CCCc1c(O)n(Cc2ccc(F)cc2)c2nc3c(c(=O)n(C)c(=O)n3C)n2c1=O	6.6	54.9%	49%				42%	53%	1.2	18.8%	31.3%	49%	67%	0 number/group	0 number/group	0 number/group	0 number/group	0 mm rat-1	Lesion length (Rattus norvegicus [21]): 0 mm rat-1; Length (Rattus norvegicus [22]): 0 mm rat-1; Length (Rattus norvegicus [23]): 0.2 mm rat-1; Length (Rattus norvegicus [24]): 0 mm rat-1
17% and 22%	92%	CC(C)=CCc1c(O)n(Cc2ccccc2)c2nc3c(c(=O)n(C)c(=O)n3C)n2c1=O	10.9	10.1%	76%	24%	54%	70%	30%	26%	3.1 and 4.3	40%	46.7%			0 number/group	1 number/group	0 number/group	0 number/group	0.1 mm rat-1	Lesion length (Rattus norvegicus [21]): 0 mm rat-1; Length (Rattus norvegicus [22]): 0 mm rat-1; Length (Rattus norvegicus [23]): 1 mm rat-1; Length (Rattus norvegicus [24]): 9.6 mm rat-1
